Laboratory results as given in ChEMBL document CHEMBL1255300, “Pharmacodynamics of the antibacterial effect and emergence of resistance to tomopenem, formerly RO4908463/CS-023, in an in vitro pharmacokinetic model of Staphylococcus aureus infection” (Antimicrob Agents Chemother, 2008).
Activity calls are given as the source filed them. The calls are words filed in the database; no cut-off is given here.

Experiments:
[1] = test system: Staphylococcus aureus; test: Antibacterial activity against methicillin-resistant Staphylococcus aureus 33815 infected in in vitro pharmacokinetic model assessed as time required to 99% killing at 1500 mg, iv every 8 hrs using 10^6 CFU/ml inoculum; type: functional
[2] = test system: Staphylococcus aureus; test: T>MIC for 4-log drop in count in methicillin-resistant Staphylococcus aureus 33815 in in vitro pharmacokinetic model after 24 hrs using 10^8 CFU/ml inoculum; type: functional
[3] = test system: Staphylococcus aureus; test: Antibacterial activity against methicillin-resistant Staphylococcus aureus 33827 infected in in vitro pharmacokinetic model assessed as reduction in viable count at 750 mg, iv every 8 hrs measured after 12 hrs using 10^8 CFU/ml inoculum; type: functional
In short: (§1)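 Single-compartment dilutional in vitro PK model, 10% Mueller-Hinton broth, 37°C, stirred, dilution 132 ml/h. […] Inoculum 10^6 CFU/ml (added 45 min pre-dose) or 10^8 CFU/ml (run overnight). Viable counts by spiral plating, beta-lactamase neutralization, detection limit 10^2 CFU/ml. At least triplicate.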

[4] = test system: Staphylococcus aureus; test: Antibacterial activity against methicillin-resistant Staphylococcus aureus 33815 infected in in vitro pharmacokinetic model assessed as reduction in viable count at 750 mg, iv every 8 hrs measured after 12 hrs using 10^8 CFU/ml inoculum; type: functional
In short: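 PK model at 37°C in 10% MHB. […] A 0.5 McFarland suspension (1 ml) was added and the model run overnight to reach 10^8 CFU/ml before dosing. Counts were spiral-plated on nutrient agar with β-lactamase. Change in log CFU/ml was measured from time 0; at least triplicate.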

[5] = test system: Staphylococcus aureus; test: AUBKC (0 to 24 hrs) in methicillin-resistant Staphylococcus aureus 33922 infected in in vitro pharmacokinetic model at 750 mg, iv every 8 hrs using 10^8 CFU/ml inoculum; type: functional
In short: (§2)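 Single-compartment dilutional in vitro PK model at 37°C in 10% Mueller-Hinton broth, stirred, flow 132 ml/h. […] Inoculum 10^6 CFU/ml added 45 min before dosing, or 10^8 CFU/ml run overnight. Viable counts with β-lactamase neutralisation. AUBKC by log-linear trapezoidal rule, at least triplicate.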

[6] = test system: Staphylococcus aureus; test: AUBKC (0 to 48 hrs) in methicillin-resistant Staphylococcus aureus 33827 infected in in vitro pharmacokinetic model at 750 mg, iv every 8 hrs using 10^8 CFU/ml inoculum; type: functional; in short: as §2
[7] = test system: Staphylococcus aureus; test: T>MIC in methicillin-sensitive Staphylococcus aureus 5956 infected in vitro pharmacokinetic model at 1500 mg, iv every 8 hrs; type: functional
[8] = test system: Staphylococcus aureus; test: AUBKC (0 to 48 hrs) in methicillin-resistant Staphylococcus aureus 33922 infected in in vitro pharmacokinetic model at 1500 mg, iv every 8 hrs using 10^8 CFU/ml inoculum; type: functional; in short: as §2
[9] = test system: Staphylococcus aureus; test: Antibacterial activity against methicillin-resistant Staphylococcus aureus 33921 assessed as viable count at 2 times of MIC after 24 hrs using 10^6 CFU/ml inoculum; type: functional, organism-based
[10] = test system: Staphylococcus aureus; test: T>MIC in methicillin-resistant Staphylococcus aureus 33815 infected in vitro pharmacokinetic model at 1500 mg, iv every 8 hrs; type: functional
[11] = test system: Staphylococcus aureus; test: Antibacterial activity against methicillin-resistant Staphylococcus aureus 33827 in in vitro pharmacokinetic model assessed as viable count at 4 times of MIC; type: functional
In short: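 Population analysis before drug exposure (time 0). Model samples were plated on nutrient agar without drug and with tomopenem at 2×, 4× and 6× MIC (10% MHB MIC), and growth was recorded as log CFU/ml. Detection limit 2 log10.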

[12] = test system: Staphylococcus aureus; test: Antibacterial activity against methicillin-resistant Staphylococcus aureus 33815 infected in in vitro pharmacokinetic model assessed as reduction in viable count at 750 mg, iv every 8 hrs measured after 12 hrs using 10^6 CFU/ml inoculum; type: functional
In short: (§3)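 Single-compartment dilutional in vitro PK model, 37°C, stirred, in 10% Mueller-Hinton broth. […] Inoculum 10^6 CFU/ml from a 24-h plate culture was added 45 min before dosing. Viable counts by spiral plating on nutrient agar with β-lactamase neutralization. Log change was taken from time 0; detection limit 10^2 CFU/ml; at least triplicate.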

[13] = test system: Staphylococcus aureus; test: Antibacterial activity against methicillin-sensitive Staphylococcus aureus 5956 infected in in vitro pharmacokinetic model assessed as reduction in viable count at 750 mg, iv every 8 hrs measured after 36 hrs using 10^6 CFU/ml inoculum; type: functional
[14] = test system: Staphylococcus aureus; test: Antibacterial activity against methicillin-resistant Staphylococcus aureus 33922 infected in in vitro pharmacokinetic model assessed as reduction in viable count at 750 mg, iv every 8 hrs measured after 36 hrs using 10^6 CFU/ml inoculum; type: functional
[15] = test system: Staphylococcus aureus; test: Antibacterial activity against methicillin-resistant Staphylococcus aureus 33827 infected in in vitro pharmacokinetic model assessed as reduction in viable count at 750 mg, iv every 8 hrs measured after 36 hrs using 10^6 CFU/ml inoculum; type: functional; in short: as §1
[16] = test system: Staphylococcus aureus; test: T>MIC for static effect in methicillin-resistant Staphylococcus aureus 33829 in in vitro pharmacokinetic model after 24 hrs using 10^6 CFU/ml inoculum; type: functional
[17] = test system: Staphylococcus aureus; test: T>MIC for 3-log drop in count in methicillin-resistant Staphylococcus aureus 33827 in in vitro pharmacokinetic model after 24 hrs using 10^6 CFU/ml inoculum; type: functional
[18] = test system: Staphylococcus aureus; test: T>MIC for 1-log drop in count in methicillin-sensitive Staphylococcus aureus 5956 in in vitro pharmacokinetic model after 24 hrs using 10^8 CFU/ml inoculum; type: functional
[19] = test system: Staphylococcus aureus; test: T>MIC for 1-log drop in count in methicillin-resistant Staphylococcus aureus 33922 in in vitro pharmacokinetic model after 24 hrs using 10^8 CFU/ml inoculum; type: functional
[20] = test system: Staphylococcus aureus; test: T>MIC for 3-log drop in count in methicillin-resistant Staphylococcus aureus 33815 in in vitro pharmacokinetic model after 24 hrs using 10^8 CFU/ml inoculum; type: functional
[21] = test system: Staphylococcus aureus; test: T>MIC for 4-log drop in count in methicillin-sensitive Staphylococcus aureus 5956 in in vitro pharmacokinetic model after 24 hrs using 10^8 CFU/ml inoculum; type: functional
In short: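 Dose-ranging: 7–13 simulated regimens per strain giving T>MIC of 0–100% (MIC from 10% MHB), at 106 or 10^8 CFU/ml as stated.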

[22] = test system: Staphylococcus aureus; test: Antibacterial activity against methicillin-resistant Staphylococcus aureus 33922 infected in in vitro pharmacokinetic model assessed as reduction in viable count at 1500 mg, iv every 8 hrs measured after 12 hrs using 10^6 CFU/ml inoculum; type: functional
[23] = test system: Staphylococcus aureus; test: Antibacterial activity against methicillin-resistant Staphylococcus aureus 33815 infected in in vitro pharmacokinetic model assessed as reduction in viable count at 1500 mg, iv every 8 hrs measured after 36 hrs using 10^6 CFU/ml inoculum; type: functional; in short: as §3
[24] = test system: Staphylococcus aureus; test: Antibacterial activity against methicillin-resistant Staphylococcus aureus 33922 infected in in vitro pharmacokinetic model assessed as reduction in viable count at 1500 mg, iv every 8 hrs measured after 48 hrs using 10^6 CFU/ml inoculum; type: functional
[25] = test system: Staphylococcus aureus; test: Antibacterial activity against methicillin-resistant Staphylococcus aureus 33827 infected in in vitro pharmacokinetic model assessed as time required to 99.9% killing at 750 mg, iv every 8 hrs using 10^6 CFU/ml inoculum; type: functional; in short: as §1
[26] = test system: Staphylococcus aureus; test: Antibacterial activity against methicillin-sensitive Staphylococcus aureus 5956 infected in in vitro pharmacokinetic model assessed as time required to 99.9% killing at 1500 mg, iv every 8 hrs using 10^6 CFU/ml inoculum; type: functional

Structure (SMILES): C[C@@H](O)[C@H]1C(=O)N2C(C(=O)O)=C(S[C@H]3C[C@@H](C(=O)N4CC[C@H](NC(=O)CNC(=N)N)C4)N(C)C3)[C@H](C)[C@H]12 [TOMOPENEM]
- Time [1]: 3 h
- fT>MIC [2]: 6.5%
- log10CFU/ml [3]: 3.8
- log10CFU/ml [4]: 1.7
- AUBC [5]: 71.5 log10CFU/ml.hr
- AUBC [6]: 87.9 log10CFU/ml.hr
- fT>MIC [7]: 100%
- AUBC [8]: 124.7 log10CFU/ml.hr
- Activity [9]: inactive
- fT>MIC [10]: 98%
- log10CFU/ml [11]: <2
- log10CFU/ml [12]: 4.2
- log10CFU/ml [13]: 4.5
- log10CFU/ml [14]: 4
- log10CFU/ml [15]: 3.7
- fT>MIC [16]: 12.1%
- fT>MIC [17]: 43%
- fT>MIC [18]: 3.4%
- fT>MIC [19]: 2%
- fT>MIC [20]: 3.3%
- fT>MIC [21]: 20.1%
- log10CFU/ml [22]: 4.2
- log10CFU/ml [23]: 4.2
- log10CFU/ml [24]: 4.2
- Time [25]: 7 h
- Time [26]: 8 h
